In ChEMBL document CHEMBL1148700, “Synthesis and identification of [1,2,4]thiadiazole derivatives as a new series of potent and orally active dual agonists of peroxisome proliferator-activated receptors alpha and delta” (J Med Chem, 2007):
Where “and” joins values, the source holds several entries; their conditions need not be identical. Equal entries are not always repeated. Calls of active or inactive are those of the source. The rule behind the calls is not given here.

Columns and labels:
[1] = molecular target: T1, Peroxisome proliferator-activated receptor alpha (Homo sapiens, UniProt Q07869); assay: Agonist activity at PPARalpha expressed in HEK293 cells by measuring Gal4 luciferase reporter activity; type: functional, cell-based
T1 sequence (Q07869 whole entry): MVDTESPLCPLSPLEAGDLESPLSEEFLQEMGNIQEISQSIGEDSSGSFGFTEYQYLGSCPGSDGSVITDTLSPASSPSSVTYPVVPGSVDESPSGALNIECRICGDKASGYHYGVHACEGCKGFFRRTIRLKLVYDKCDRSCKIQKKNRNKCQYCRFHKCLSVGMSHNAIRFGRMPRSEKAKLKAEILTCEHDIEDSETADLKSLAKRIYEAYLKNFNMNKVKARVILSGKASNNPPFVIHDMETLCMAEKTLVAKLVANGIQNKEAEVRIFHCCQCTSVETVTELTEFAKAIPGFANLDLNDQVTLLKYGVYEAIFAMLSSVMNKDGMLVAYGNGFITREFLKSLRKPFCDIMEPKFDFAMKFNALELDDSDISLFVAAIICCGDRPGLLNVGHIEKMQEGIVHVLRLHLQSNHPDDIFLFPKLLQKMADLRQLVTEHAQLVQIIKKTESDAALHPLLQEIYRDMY
In short: (§1)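 HEK293 cells grown in DMEM/F-12 with 10% FBS and glutamine, cotransfected with a PPARα ligand-binding domain-Gal4 chimera and a Gal4-luciferase reporter. Next day switched to 5% charcoal-treated FBS medium, replated after 6 h at 50 000 cells/well, and cultured overnight. Compound or vehicle (0.1% DMSO) added for 24 h at 37 °C. Luciferase read by Steady-Glo; percent efficacy given relative to a reference PPARα agonist.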

[2] = molecular target: T2, Peroxisome proliferator-activated receptor alpha (Homo sapiens) (UniProt Q07869); assay: Agonist activity at PPARalpha expressed in HEK293 cells by measuring Gal4 luciferase reporter activity relative to (S)-2- {2-[1-Ethyl-3-(4-trifluoromethoxyphenyl)ureido] indan-5-ylsulfanyl}-2- methylpropionic acid; type: functional, cell-based; in short: as §1
T2 sequence (whole entry): T1 sequence (Q07869 whole entry)

[3] = molecular target: T3, Peroxisome proliferator-activated receptor delta (Homo sapiens, UniProt Q03181); assay: Agonist activity at PPARdelta expressed in HEK293 cells by measuring Gal4 luciferase reporter activity; type: functional, cell-based
T3 sequence (Q03181 whole entry): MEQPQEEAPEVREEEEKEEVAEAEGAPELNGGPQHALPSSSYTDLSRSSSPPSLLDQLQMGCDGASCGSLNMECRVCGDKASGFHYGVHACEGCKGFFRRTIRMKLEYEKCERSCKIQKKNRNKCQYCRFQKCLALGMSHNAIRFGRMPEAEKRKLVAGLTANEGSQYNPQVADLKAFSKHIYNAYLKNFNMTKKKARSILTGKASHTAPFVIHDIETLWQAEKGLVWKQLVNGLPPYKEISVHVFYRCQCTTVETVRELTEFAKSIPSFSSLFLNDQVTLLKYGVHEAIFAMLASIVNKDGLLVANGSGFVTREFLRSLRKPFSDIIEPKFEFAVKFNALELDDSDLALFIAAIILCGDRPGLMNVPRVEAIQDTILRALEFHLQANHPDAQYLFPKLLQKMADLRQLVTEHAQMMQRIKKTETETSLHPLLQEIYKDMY

[4] = molecular target: T4, Peroxisome proliferator-activated receptor gamma (Homo sapiens, UniProt P37231); assay: Agonist activity at PPARgamma expressed in HEK293 cells by measuring Gal4 luciferase reporter activity; type: functional, cell-based
T4 sequence (P37231 whole entry): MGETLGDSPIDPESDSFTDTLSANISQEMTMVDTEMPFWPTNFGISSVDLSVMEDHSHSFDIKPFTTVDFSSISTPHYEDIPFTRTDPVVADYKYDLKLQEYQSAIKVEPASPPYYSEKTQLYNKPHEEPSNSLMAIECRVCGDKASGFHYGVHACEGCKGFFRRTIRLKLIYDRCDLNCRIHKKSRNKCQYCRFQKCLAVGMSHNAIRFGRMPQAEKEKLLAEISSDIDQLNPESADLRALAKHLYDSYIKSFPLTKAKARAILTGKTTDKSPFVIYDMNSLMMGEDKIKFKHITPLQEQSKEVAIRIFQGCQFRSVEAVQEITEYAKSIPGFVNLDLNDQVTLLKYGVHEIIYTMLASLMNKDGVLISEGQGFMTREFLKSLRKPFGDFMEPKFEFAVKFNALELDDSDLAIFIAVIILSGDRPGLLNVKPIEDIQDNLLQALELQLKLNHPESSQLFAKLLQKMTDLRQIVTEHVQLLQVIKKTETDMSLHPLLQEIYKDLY

[5] = Bioavailability in rat at 3 mg/kg, po; type: ADME, organism-based; details: in vivo
In short: (§2)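 Heparinized orbital-sinus blood was collected; plasma was precipitated with acetonitrile plus internal standard and quantified by LC-MS-MS using calibration standards prepared in plasma.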

Rattus norvegicus [6] = assay: Decrease in serum LDL-C levels in hypercholesterolemic Sprague-Dawley rat at 0.1 to 3 mg/kg/day, po after 8 days; type: functional, organism-based
In short: (§3)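 Male Sprague-Dawley rats (275-325 g) were fed a high-cholesterol atherogenic diet for 6 days before and throughout treatment; lean controls got normal chow plus vehicle. Drug in 0.5% Methocel was given orally at 10 mL/kg once daily for 8 days. On day 9, retro-orbital blood was taken under CO2/O2 anesthesia and serum lipids measured on a COBAS analyzer. n = 8/group; one-way ANOVA with Dunnett's test.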

Mus musculus [7] = assay: Effect on lipid homeostasis in human apoA1 transgenic mouse assessed as decrease in free fatty acid levels at 3 mg/kg, po after 7 days; type: functional; set-up: scale not given: the % may be the effect or the level left
In short: (§4)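 Male human apoA1 transgenic mice were given 3 mg/kg orally as a 0.5% methylcellulose suspension for 7 days. Serum HDL-C, triglyceride and free fatty acids were sampled under fed conditions and measured on a COBAS Mira Plus analyzer. n = 8/group; one-way ANOVA with Dunnett's test vs vehicle control.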

Mus musculus [8] = assay: Effect on lipid homeostasis in human apoA1 transgenic mouse assessed as decrease in triglyceride level at 3 mg/kg, po after 7 days; type: functional; set-up: scale not given: the % may be the effect or the level left; in short: as §4
Mus musculus [9] = assay: Effect on lipid homeostasis in C57BL/6J Lepob mouse assessed as decrease in serum triglyceride levels at 1 mg/kg, po after 11 days; type: functional; set-up: scale not given: the % may be the effect or the level left
In short: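 Seven-week-old female ob/ob (C57BL/6J-Lepob) mice were dosed orally with a 0.5% methylcellulose suspension for 11 days. Serum TG, glucose and FFA were taken under fed conditions and measured on a COBAS Mira Plus analyzer, and liver was weighed. Mean ± SEM, n = 8; one-way ANOVA with Dunnett's test vs vehicle.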

[10] = AUC in rat at 3 mg/kg; type: ADME, organism-based; set-up: dose 3 mg/kg; details: plasma
Mus musculus [11] = assay: Effect on lipid homeostasis in human apoA1 transgenic mouse assessed as increase in HDL-C levels at 3 mg/kg, po after 7 days; type: functional; in short: as §4
[12] = molecular target: T5, Peroxisome proliferator-activated receptor alpha (Mus musculus, UniProt P23204); assay: Efficacy on PPARalpha in mouse by HD assay
T5 sequence (P23204 whole entry): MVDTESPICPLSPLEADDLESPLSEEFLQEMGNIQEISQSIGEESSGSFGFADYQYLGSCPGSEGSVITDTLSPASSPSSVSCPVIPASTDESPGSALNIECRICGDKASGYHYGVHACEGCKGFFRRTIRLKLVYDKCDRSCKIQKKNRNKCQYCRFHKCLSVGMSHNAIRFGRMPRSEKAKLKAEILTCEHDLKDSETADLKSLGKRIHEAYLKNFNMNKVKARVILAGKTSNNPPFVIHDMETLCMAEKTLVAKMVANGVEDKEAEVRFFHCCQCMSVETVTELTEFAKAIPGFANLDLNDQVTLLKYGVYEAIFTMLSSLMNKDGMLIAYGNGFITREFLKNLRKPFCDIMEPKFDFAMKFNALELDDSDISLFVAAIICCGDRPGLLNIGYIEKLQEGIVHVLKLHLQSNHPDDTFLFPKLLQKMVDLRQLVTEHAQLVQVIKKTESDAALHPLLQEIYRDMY

Rattus norvegicus [13] = assay: Increase in serum HDL-C levels in hypercholesterolemic Sprague-Dawley rat at 0.1 to 3 mg/kg/day, po after 8 days; type: functional, organism-based; in short: as §3
[14] = molecular target: Retinoic acid receptor (Homo sapiens) (UniProt P13631+P10826+P10276); assay: Effect on RAR; type: protein assay
Sequence of Retinoic acid receptor (Homo sapiens) (P10276 whole entry, looked up): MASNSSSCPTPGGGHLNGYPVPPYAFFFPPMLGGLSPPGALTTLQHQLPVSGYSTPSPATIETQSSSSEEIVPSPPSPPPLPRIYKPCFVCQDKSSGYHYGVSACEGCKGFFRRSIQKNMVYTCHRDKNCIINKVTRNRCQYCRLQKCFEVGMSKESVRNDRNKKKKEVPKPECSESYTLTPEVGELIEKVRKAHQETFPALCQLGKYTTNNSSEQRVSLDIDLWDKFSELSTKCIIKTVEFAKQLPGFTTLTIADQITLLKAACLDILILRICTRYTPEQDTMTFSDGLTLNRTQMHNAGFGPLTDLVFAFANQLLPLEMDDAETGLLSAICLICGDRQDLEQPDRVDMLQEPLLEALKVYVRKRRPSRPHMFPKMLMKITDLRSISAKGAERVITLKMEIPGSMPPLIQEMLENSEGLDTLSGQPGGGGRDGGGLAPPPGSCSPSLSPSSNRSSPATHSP
Sequence of Retinoic acid receptor (Homo sapiens) (P10826 whole entry, looked up): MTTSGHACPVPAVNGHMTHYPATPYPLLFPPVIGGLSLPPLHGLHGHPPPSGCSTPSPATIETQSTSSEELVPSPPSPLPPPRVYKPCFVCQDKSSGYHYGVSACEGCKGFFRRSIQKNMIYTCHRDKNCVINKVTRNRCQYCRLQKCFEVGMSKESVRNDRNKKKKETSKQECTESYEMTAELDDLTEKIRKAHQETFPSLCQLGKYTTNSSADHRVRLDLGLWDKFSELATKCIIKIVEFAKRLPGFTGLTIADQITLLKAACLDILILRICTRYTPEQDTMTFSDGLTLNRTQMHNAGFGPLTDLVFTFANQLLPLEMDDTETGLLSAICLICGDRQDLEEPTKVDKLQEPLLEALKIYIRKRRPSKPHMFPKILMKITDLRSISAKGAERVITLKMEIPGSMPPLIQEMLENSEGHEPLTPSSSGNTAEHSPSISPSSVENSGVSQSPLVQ
Sequence of Retinoic acid receptor (Homo sapiens) (P13631 whole entry, looked up): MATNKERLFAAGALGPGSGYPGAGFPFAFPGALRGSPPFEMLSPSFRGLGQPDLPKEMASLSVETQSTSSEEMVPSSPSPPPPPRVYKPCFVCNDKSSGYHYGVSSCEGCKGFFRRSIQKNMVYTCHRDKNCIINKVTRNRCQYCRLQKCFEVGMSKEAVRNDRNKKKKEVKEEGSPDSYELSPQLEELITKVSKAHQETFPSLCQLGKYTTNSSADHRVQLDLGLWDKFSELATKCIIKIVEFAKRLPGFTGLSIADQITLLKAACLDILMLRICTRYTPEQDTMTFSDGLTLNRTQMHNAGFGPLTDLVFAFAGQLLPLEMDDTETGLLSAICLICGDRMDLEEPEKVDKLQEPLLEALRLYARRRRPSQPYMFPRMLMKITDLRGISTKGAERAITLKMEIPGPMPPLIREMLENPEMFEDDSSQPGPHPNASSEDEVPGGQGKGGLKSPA

[15] = molecular target: T6, Bile acid receptor (Homo sapiens) (UniProt Q96RI1); assay: Effect on FXR
T6 sequence (whole entry): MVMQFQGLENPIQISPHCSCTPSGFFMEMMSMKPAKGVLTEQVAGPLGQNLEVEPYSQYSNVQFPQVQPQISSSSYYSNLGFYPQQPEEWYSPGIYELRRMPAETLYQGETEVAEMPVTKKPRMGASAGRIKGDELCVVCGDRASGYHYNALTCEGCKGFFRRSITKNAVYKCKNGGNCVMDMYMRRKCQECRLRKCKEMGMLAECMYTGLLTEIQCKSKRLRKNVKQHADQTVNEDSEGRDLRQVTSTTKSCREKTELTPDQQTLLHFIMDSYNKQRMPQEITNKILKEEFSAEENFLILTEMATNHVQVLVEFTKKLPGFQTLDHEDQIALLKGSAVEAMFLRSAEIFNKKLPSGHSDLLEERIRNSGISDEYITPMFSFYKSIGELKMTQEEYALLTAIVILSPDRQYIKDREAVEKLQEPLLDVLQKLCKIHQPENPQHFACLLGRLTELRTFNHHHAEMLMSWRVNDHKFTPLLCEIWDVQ

[16] = Tmax in rat at 3 mg/kg, po; type: ADME, organism-based; set-up: dose 3 mg/kg, route oral; details: in vivo; in short: as §2
[17] = molecular target: Retinoid X receptor (Homo sapiens) (UniProt P28702+P48443+P19793); assay: Effect on RXR; type: protein assay
Sequence of Retinoid X receptor (Homo sapiens) (P19793 whole entry, looked up): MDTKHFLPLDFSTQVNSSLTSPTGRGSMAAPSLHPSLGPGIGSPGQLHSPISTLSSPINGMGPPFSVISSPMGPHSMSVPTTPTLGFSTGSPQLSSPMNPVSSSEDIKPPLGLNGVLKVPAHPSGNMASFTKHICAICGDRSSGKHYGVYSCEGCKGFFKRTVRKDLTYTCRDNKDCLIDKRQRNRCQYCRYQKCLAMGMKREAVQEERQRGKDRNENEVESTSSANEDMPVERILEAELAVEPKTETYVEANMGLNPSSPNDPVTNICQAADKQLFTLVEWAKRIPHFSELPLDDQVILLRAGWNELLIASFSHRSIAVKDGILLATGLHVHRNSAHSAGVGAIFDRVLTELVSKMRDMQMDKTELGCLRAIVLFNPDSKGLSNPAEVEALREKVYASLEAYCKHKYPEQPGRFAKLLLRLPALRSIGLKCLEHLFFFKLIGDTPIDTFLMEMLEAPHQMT
Sequence of Retinoid X receptor (Homo sapiens) (P28702 whole entry, looked up): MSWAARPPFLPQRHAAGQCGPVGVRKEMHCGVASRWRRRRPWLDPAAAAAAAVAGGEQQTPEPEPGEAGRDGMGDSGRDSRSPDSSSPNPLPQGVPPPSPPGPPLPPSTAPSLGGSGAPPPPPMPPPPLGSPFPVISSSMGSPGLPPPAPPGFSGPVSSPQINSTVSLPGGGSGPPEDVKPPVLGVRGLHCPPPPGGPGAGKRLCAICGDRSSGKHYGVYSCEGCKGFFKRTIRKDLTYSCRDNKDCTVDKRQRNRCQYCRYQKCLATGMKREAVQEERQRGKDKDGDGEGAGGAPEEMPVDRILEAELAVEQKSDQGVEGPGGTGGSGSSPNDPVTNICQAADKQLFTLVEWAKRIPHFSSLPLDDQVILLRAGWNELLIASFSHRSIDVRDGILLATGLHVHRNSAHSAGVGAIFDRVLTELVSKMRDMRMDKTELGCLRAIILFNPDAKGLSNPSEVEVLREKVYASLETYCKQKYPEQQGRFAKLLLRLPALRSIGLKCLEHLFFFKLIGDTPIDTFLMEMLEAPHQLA
Sequence of Retinoid X receptor (Homo sapiens) (P48443 whole entry, looked up): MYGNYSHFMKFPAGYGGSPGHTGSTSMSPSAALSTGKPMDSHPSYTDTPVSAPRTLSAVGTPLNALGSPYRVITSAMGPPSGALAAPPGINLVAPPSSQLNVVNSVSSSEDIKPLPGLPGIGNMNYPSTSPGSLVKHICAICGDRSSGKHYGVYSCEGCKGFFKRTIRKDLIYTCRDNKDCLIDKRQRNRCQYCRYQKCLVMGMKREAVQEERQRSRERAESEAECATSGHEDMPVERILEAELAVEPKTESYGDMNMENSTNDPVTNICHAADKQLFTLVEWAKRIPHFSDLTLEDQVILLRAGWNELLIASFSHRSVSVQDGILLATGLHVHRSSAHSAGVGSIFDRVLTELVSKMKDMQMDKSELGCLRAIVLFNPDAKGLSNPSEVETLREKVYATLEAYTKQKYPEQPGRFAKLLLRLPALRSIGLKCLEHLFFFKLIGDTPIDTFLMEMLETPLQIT

[18] = Clearance in rat at 3 mg/kg; type: ADME, organism-based; set-up: dose 3 mg/kg; details: in vivo
In short: (§5)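 Rats given 3 mg/kg; IV formulation was a solution in 10% w/v Solutol in 5% dextrose in water (D5W). Blood was drawn by orbital sinus puncture into heparinized tubes. Plasma was protein-precipitated with acetonitrile containing internal standard, centrifuged at 5000g for 3 min and analysed by LC-MS-MS against plasma calibration standards.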

[19] = Cmax in rat at 3 mg/kg, po; type: ADME, organism-based; set-up: dose 3 mg/kg, route oral; details: in vivo; in short: as §2
[20] = molecular target: Liver X receptor (Homo sapiens) (UniProt Q13133+P55055); assay: Effect on LXR; type: protein assay
[21] = Half life in rat at 3 mg/kg; type: ADME, organism-based; set-up: dose 3 mg/kg; details: in vivo; in short: as §5
Homo sapiens = species: Homo sapiens; assay: Selectivity for PPARdelta over PPARalpha

Cc1cc(SCc2nc(-c3ccc(C(F)(F)F)cc3)ns2)ccc1OC(C)(C)C(=O)O
EC50 [1]: 79 nM
Activity [2]: 51%
EC50 [3]: 6 nM

Cc1cc(SCc2nc(-c3ccc(OC(F)(F)F)cc3)ns2)ccc1OC(C)(C)C(=O)O
EC50 [4]: > 3 µM
bioavailability [5]: 96%
Activity (Rattus norvegicus [6]): Active
Activity (Mus musculus [7]): 31%
Activity (Mus musculus [8]): 85%
Activity (Mus musculus [9]): 80% and 98.9 mg/dl
AUC [10]: 22000 ng·h/mL
Activity [2]: 44%
Activity (Mus musculus [11]): 74%
EC50 [12]: 127 nM
Activity (Rattus norvegicus [13]): Active
Activity [14]: inactive
Activity [15]: inactive
Tmax [16]: 48 min
Activity [17]: inactive
clearance [18]: 2.2 mL/min/kg
Cmax [19]: 6680 ng/mL
Activity [20]: inactive
half-life [21]: 318 min

Cc1cc(SCc2nsc(-c3ccc(OC(F)(F)F)cc3)n2)ccc1OC(C)(C)C(=O)O
EC50 [4]: > 3 µM
Activity [2]: 47%

Cc1cc(SCc2nsc(-c3ccc(C(F)(F)F)cc3)n2)ccc1OC(C)(C)C(=O)O
Activity [2]: 38%

Cc1cc(SCc2nc(-c3ccc(C(F)(F)F)cc3)ns2)ccc1OCC(=O)O
EC50 [4]: > 3 µM
Selectivity ratio (Homo sapiens): 47
Activity [2]: 42%

Cc1cc(OCc2nc(-c3ccc(C(F)(F)F)cc3)ns2)ccc1OC(C)(C)C(=O)O
Activity [2]: 71%

Cc1cc(SCc2nc(-c3ccc(OC(F)(F)F)cc3)ns2)ccc1OC1(C(=O)O)CCCC1
Activity [2]: 31%

Cc1cc(SCc2nc(-c3ccc(Cl)cc3)ns2)ccc1OC(C)(C)C(=O)O
Activity [2]: 38%

Cc1cc(OCc2nc(-c3ccc(OC(F)(F)F)cc3)ns2)ccc1OC(C)(C)C(=O)O
Activity [2]: 80%
EC50 [3]: 12 nM

Cc1cc(SCc2nc(-c3ccc(C(C)(C)C)cc3)ns2)ccc1OC(C)(C)C(=O)O
Activity [2]: 64%
